Test results reported in ChEMBL document CHEMBL1127427, “Effect of molecular manipulation on the estrogenic activity of a brain-targeting estradiol chemical delivery system” (J Med Chem, 1994).

What was measured:
[1] = Compound was evaluated for first order half-life in brain homogenate.; type: ADME, tissue-based
Outline: (§1)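 Male Sprague-Dawley rats were PBS-perfused and their organs homogenized in PBS: brain 2% w/v, liver 1.0% w/v. Compound loss followed by the fall in 360 nm absorbance. Pseudo-first-order rate constant taken from log(A360) versus time. Triplicate runs; half-life given as mean ± SEM.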

[2] = Compound was evaluated for first order half-life in liver homogenate.; type: ADME, tissue-based; outline: as §1
[3] = Compound was evaluated for oxidation rate constant in brain homogenate; type: ADME, tissue-based; outline: as §1
[4] = Compound was evaluated for oxidation rate constant in liver homogenate; type: ADME, tissue-based; settings: tissue homogenate; outline: as §1
[5] = species: Rattus norvegicus; assay: Compound is tested in male rats for its effect on the pituitary weight; type: functional; design: concentration or dose not given beside the values
Outline: (§2)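 Adult male Sprague-Dawley rats (175–200 g) received a single iv tail-vein dose of 0.025 mmol/kg (equal to 5 mg/kg E2-CDS) or DMSO vehicle (0.5 mL/kg). Weighed daily for 14 days. Euthanized at day 14; organ excised and weighed. Expressed as mg per 100 g body weight, mean ± SEM, n=6.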

[6] = species: Rattus norvegicus; assay: Compound is tested in male rats for its effect on the prostate weight; type: functional, Prostate gland; design: concentration or dose not given beside the values; outline: as §2
[7] = species: Rattus norvegicus; assay: Compound was tested in male rats for its effect on the seminal vesicle weight; type: functional; design: concentration or dose not given beside the values; outline: as §2
[8] = system: Rattus norvegicus; assay: Compound is evaluated for effect on serum estradiol, 14 days subsequent to a single intravenous dose determined by means of a radioimmunoassay; type: functional, organism-based
Outline: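 Adult male Sprague-Dawley rats (175–200 g), conscious and restrained, given a single tail-vein iv injection of 0.025 mmol/kg (equal to 5 mg/kg E2-CDS) or DMSO vehicle (0.5 mL/kg). Serum taken at day 14. Estradiol measured in duplicate by Coat-a-Count RIA. Antibody cross-reactivity with E2-Q+ <0.1%; detection limit 10 pg/mL. Mean ± SEM.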

Row | SMILES | half-life [1] | half-life [2] | k [3] | k [4] | Activity [5] | Activity [6] | Activity [7] | Concentration [8]
1 | C[C@]12CC[C@@H]3c4ccc(O)cc4CC[C@H]3[C@@H]1CC[C@@H]2O [ESTRADIOL] |  |  |  |  | 3.88% | 62.26% | 107.36% | 22.2 pg/mL
2 | CN1C=CCC(C(=O)O[C@H]2CC[C@H]3[C@@H]4CCc5cc(O)ccc5[C@H]4CC[C@]23C)=C1 | 2.02 h | 0.533 h | 0.00577 min⁻¹ | 0.0815 min⁻¹ | 6.46% | 35.75% | 68.15% | 53 pg/mL
3 | C[C@]12CC[C@@H]3c4ccc(O)cc4CC[C@H]3[C@@H]1CC[C@@H]2OC(=O)C1=CN(CC2CC2)C=CC1 | 1.9 h | 0.633 h | 0.00611 min⁻¹ | 0.0183 min⁻¹ | 4.4% | 54.31% | 97.29% | 40.4 pg/mL
4 | CC(C)N1C=CCC(C(=O)O[C@H]2CC[C@H]3[C@@H]4CCc5cc(O)ccc5[C@H]4CC[C@]23C)=C1 | 2 h | 0.433 h | 0.0058 min⁻¹ | 0.0263 min⁻¹ | 4.86% | 68.64% | 104.62% | 43.6 pg/mL
5 | CCCCCCN1C=CCC(C(=O)O[C@H]2CC[C@H]3[C@@H]4CCc5cc(O)ccc5[C@H]4CC[C@]23C)=C1 | 4.32 h | 0.933 h | 0.00268 min⁻¹ | 0.0123 min⁻¹ | 5.28% | 66.26% | 95.66% | 37.4 pg/mL

Second part, led by results:

Row | half-life [1] | half-life [2] | k [3] | k [4] | SMILES | Activity [5] | Activity [6] | Activity [7] | Concentration [8]
6 | 1.57 h | 0.867 h | 0.00736 min⁻¹ | 0.0153 min⁻¹ | CCCN1C=CCC(C(=O)O[C@H]2CC[C@H]3[C@@H]4CCc5cc(O)ccc5[C@H]4CC[C@]23C)=C1 | 5.32% | 46.4% | 85.97% | 42.9 pg/mL
7 | 3.3 h | 0.367 h | 0.00353 min⁻¹ | 0.0323 min⁻¹ | CCN1C=CCC(C(=O)O[C@H]2CC[C@H]3[C@@H]4CCc5cc(O)ccc5[C@H]4CC[C@]23C)=C1 | 6.17% | 32.06% | 70.75% | 37.7 pg/mL
8 | 4.8 h | 1.32 h | 0.00238 min⁻¹ | 0.00892 min⁻¹ | C[C@]12CC[C@@H]3c4ccc(O)cc4CC[C@H]3[C@@H]1CC[C@@H]2OC(=O)C1=CN(Cc2ccccc2)C=CC1 | 4.86% | 67.38% | 97.43% | 42 pg/mL
9 | 2.05 h | 0.483 h | 0.00567 min⁻¹ | 0.0242 min⁻¹ | C[C@]12CC[C@@H]3c4ccc(O)cc4CC[C@H]3[C@@H]1CC[C@@H]2OC(=O)C1=CN(CCCO)C=CC1 | 4.6% | 75.22% | 106.49% | 44.3 pg/mL
